Source: ChEMBL document CHEMBL1142259, “Design and synthesis of novel potent and selective integrin alphanubeta3 antagonists--novel synthetic routes to isoquinolinone, benzoxazinone, and quinazolinone acetates” (Bioorg Med Chem Lett, 2008)

Key:
Integrin alpha-V/beta-3 = Integrin alpha-V/beta-3 (Homo sapiens, UniProt P05106+P06756); assay: Displacement of vitronectin from integrin alphavbeta3 receptor; assay type: protein-complex assay
In short: (§1)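 Ligand displacement from the isolated integrin receptor: vitronectin for αvβ3 and fibrinogen for αIIbβ3. IC50 reported as the mean of three experiments. Intra-assay variation <10%; inter-assay variation < factor 2.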

[1] = target: Integrin alpha-IIb/beta-3 (Homo sapiens, UniProt P05106+P08514); assay: Displacement of fibrinogen from integrin alpha2bbeta3 receptor; assay type: protein-complex assay; in short: as §1
[2] = target: Integrin alpha-5/beta-1 (Homo sapiens) (UniProt P05556+P08648); assay: Inhibition of integrin alpha5beta1 receptor mediated cellular binding to fibronectin at 10 uM; assay type: protein-complex assay
[3] = Apparent permeability across human Caco-2 cells; assay type: ADME, cell-based
In short: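 Apparent permeability coefficient (Papp) measured in Caco-2 monolayers. n = 2, intra-assay variation <20%. Papp >2e-7 cm/s is classed as medium transport and >2e-6 cm/s as high transport.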

Sequence of Integrin alpha-V/beta-3 (P05106 27-788 limits assumed): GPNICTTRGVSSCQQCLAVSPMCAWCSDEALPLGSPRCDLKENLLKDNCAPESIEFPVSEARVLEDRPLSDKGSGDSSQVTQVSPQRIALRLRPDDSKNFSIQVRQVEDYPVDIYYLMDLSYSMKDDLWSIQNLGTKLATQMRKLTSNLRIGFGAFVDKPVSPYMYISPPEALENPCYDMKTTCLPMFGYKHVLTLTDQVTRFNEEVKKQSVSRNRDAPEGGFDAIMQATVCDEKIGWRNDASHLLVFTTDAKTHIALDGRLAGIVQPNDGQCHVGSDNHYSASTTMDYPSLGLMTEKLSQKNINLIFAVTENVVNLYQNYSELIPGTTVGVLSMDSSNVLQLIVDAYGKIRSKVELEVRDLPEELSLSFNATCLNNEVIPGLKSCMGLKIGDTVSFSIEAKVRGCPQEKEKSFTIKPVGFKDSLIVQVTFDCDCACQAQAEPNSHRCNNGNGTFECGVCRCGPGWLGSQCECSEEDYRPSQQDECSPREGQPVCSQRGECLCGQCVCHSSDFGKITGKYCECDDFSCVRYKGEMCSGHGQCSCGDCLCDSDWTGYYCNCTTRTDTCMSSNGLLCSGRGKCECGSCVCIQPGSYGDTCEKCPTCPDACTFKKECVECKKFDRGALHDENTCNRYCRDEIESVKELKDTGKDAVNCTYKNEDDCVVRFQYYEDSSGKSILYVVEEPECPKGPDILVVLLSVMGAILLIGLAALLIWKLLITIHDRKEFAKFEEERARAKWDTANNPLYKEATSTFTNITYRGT
Sequence of Integrin alpha-V/beta-3 (P06756 31-889 limits assumed): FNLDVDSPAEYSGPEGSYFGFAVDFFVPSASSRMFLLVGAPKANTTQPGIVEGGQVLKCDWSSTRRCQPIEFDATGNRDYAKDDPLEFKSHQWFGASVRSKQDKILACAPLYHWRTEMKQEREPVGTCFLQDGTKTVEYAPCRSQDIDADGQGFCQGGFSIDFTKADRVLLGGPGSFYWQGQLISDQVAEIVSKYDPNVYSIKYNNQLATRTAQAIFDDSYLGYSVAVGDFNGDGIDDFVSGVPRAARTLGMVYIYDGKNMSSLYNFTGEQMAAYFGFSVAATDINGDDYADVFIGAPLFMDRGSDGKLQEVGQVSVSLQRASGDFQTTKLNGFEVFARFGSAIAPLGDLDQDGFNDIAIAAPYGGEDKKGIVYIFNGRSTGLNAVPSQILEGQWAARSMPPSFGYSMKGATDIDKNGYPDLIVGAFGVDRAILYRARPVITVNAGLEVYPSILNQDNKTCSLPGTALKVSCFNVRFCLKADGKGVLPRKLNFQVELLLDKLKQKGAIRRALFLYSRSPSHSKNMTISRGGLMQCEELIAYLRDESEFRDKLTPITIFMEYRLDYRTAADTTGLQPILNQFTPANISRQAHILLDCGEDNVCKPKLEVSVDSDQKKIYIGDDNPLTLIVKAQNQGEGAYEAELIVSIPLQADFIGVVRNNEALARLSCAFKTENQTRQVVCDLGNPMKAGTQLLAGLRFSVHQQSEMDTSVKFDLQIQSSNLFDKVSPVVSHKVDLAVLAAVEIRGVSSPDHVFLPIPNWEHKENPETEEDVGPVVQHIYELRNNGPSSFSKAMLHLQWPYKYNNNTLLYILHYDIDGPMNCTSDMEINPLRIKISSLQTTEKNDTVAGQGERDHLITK
Sequence of Integrin alpha-V/beta-3 (P06756 891-1048 limits assumed): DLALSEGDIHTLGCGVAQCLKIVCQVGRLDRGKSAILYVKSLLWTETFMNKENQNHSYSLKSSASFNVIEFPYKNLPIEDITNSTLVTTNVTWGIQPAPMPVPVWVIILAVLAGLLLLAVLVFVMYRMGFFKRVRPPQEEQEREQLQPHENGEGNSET
Sequence of Integrin alpha-IIb/beta-3 (P05106 27-788 limits assumed): as the sequence (P05106 27-788 limits assumed) above
Sequence of Integrin alpha-IIb/beta-3 (P08514 32-887 limits assumed): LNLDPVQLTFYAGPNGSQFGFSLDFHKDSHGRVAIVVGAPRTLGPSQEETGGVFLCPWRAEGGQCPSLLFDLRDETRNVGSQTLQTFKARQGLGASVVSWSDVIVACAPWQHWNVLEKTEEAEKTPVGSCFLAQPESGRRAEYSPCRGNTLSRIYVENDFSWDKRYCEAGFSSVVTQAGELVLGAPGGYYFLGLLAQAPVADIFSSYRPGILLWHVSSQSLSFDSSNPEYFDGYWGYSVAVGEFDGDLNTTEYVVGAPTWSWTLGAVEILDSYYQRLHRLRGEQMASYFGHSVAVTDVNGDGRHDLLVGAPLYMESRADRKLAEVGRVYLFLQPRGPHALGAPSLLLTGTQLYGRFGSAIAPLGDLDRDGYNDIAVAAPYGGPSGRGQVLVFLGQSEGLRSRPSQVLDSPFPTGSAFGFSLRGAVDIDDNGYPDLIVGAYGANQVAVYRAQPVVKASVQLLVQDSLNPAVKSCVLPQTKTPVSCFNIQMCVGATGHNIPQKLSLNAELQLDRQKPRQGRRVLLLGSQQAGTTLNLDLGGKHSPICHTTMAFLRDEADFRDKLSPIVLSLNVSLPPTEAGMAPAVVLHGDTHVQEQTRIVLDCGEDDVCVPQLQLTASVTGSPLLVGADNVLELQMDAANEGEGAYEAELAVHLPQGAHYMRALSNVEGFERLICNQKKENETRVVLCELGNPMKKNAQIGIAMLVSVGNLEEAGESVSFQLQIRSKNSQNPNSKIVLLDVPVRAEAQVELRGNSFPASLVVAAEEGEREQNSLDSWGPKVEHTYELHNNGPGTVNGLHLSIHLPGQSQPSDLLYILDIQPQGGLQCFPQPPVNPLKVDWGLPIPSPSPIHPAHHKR
Sequence of Integrin alpha-IIb/beta-3 (P08514 891-1039 limits assumed): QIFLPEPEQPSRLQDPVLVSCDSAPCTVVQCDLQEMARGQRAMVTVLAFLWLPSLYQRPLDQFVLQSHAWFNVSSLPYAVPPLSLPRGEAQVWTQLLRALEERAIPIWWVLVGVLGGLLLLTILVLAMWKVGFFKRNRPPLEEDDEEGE

SMILES | IC50 (Integrin alpha-V/beta-3) [nM] | other results
O=C(O)CC1CCC(=O)N(CC(=O)NCC2CCC(Nc3nc4ccccc4[nH]3)CC2)c2ccccc21 (centres undefined) | 1.5 | –
O=C(O)CCc1cc(=O)n(CC(=O)NCC2CCC(Nc3nc4ccccc4[nH]3)CC2)c2ccccc12 (trans isomer) | 1000 | –
O=C(O)Cc1cc(=O)n(CC(=O)NCC2CCC(Nc3nc4ccccc4[nH]3)CC2)c2ccccc12 (centres undefined) | 10 | –
O=C(O)CC1NC(=O)N(CC(=O)NCC2CCC(Nc3nc4ccccc4[nH]3)CC2)c2ccccc21 (trans isomer) | 13 | –
O=C(O)CC1CC(=O)N(CC(=O)NCC2CCC(Nc3nc4ccccc4[nH]3)CC2)c2ccccc21 (trans isomer) | 7.4 | –
O=C(O)CC1OC(=O)N(CC(=O)NCC2CCC(Nc3nc4ccccc4[nH]3)CC2)c2ccccc21 (centres undefined) | 0.7 | IC50 [1]: > 10000 nM; inhibition [2]: 25%; Papp [3]: 3.23 ×10⁻⁶ cm/s
O=C(O)CC1CN(CC(=O)NCC2CCC(Nc3nc4ccccc4[nH]3)CC2)C(=O)c2ccccc21 (trans isomer) | 10000 | –
O=C(O)CCc1cc(=O)n(CC(=O)NCc2ccc(Nc3nc4ccccc4[nH]3)cc2)c2ccccc12 | 500 | –
O=C(O)CC1CCN(CC(=O)NCC2CCC(Nc3nc4ccccc4[nH]3)CC2)C(=O)c2ccccc21 (centres undefined) | 11 | –
O=C(O)CCC1CC(=O)N(CC(=O)NCC2CCC(Nc3nc4ccccc4[nH]3)CC2)c2ccccc21 (centres undefined) | 27 | –

Now from value to compound, other results behind:

IC50 (Integrin alpha-V/beta-3) [nM] | SMILES | other results
50 | O=C(O)CC1CC(=O)N(CC(=O)NCc2ccc(Nc3nc4ccccc4[nH]3)cc2)c2ccccc21 (centres undefined) | –
4.4 | O=C(O)CC1CCC(=O)N(CC(=O)NCc2ccc(Nc3nc4ccccc4[nH]3)cc2)c2ccccc21 (centres undefined) | –
4.2 | O=C(O)CC1OC(=O)N(CC(=O)NCc2ccc(Nc3nc4ccccc4[nH]3)cc2)c2ccccc21 (centres undefined) | IC50 [1]: > 10000 nM; inhibition [2]: 8%; Papp [3]: 3.48 ×10⁻⁶ cm/s
122 | O=C(O)CC1CCN(CC(=O)NCc2ccc(Nc3nc4ccccc4[nH]3)cc2)C(=O)c2ccccc21 (centres undefined) | –
37 | O=C(O)CC1NC(=O)N(CC(=O)NCc2ccc(Nc3nc4ccccc4[nH]3)cc2)c2ccccc21 (centres undefined) | –
10000 | O=C(O)CC1CN(CC(=O)NCc2ccc(Nc3nc4ccccc4[nH]3)cc2)C(=O)c2ccccc21 (centres undefined) | –
5000 | O=C(O)CCC1CC(=O)N(CC(=O)NCc2ccc(Nc3nc4ccccc4[nH]3)cc2)c2ccccc21 (centres undefined) | –
50 | O=C(O)Cc1cc(=O)n(CC(=O)NCc2ccc(Nc3nc4ccccc4[nH]3)cc2)c2ccccc12 | –
